“Also recorded” adds a separate entry of the source.
Experiments:
[1] = test system: L-type Ca^2+ channels at the surface of hippocampal pyramidal neurons; details: chelating intracellular Ca^2+, ref [27]; cited from earlier work
[2] = test system: L-type channel; details: ref [71], [72]; cited from earlier work
[3] = molecular target: apoCaM (Homo sapiens, UniProt P0DP23); assay: Fluorescence polarization, binding of IQ domain-derived peptides to apoCaM; details: FP assay, relative to WT peptide
In short: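 Wild-type or mutant α11.2 IQ peptides (AAs 1644-1668), N-terminally fluorescein-labelled, at 1 μM final, were mixed with twofold serial dilutions of untagged purified apoCaM starting from 100 μM. Polarization was read after ≥45 min (ex 485/20, em 528/20) and normalized to fractional binding. Kd came from fitting Y = B*X/(Kd + X); error bars are SD.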

[4] = test system: surface expression of CaV1.2 (α11.2) in HEK293T/17 cells; assay: Cell surface biotinylation of HA-tagged α11.2 in HEK293T/17 cells; format: cell-based, rat; details: NeutrAvidin pull-down, immunoblot, normalized to WT; N=7–13
In short: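 HEK293T/17 cells co-transfected 1:1:1 (calcium phosphate) with α2δ1, β2a and WT or mutant CFP-HA-α11.2; medium changed at 7 h, Accutase-detached at 22 h, >95% trypan-blue-negative. 6×10^6 cells surface-labelled with 0.4 mg/mL sulfo-NHS-LC-biotin, 30 min on ice, pH 7.8; glycine-quenched, RIPA-lysed. 250 μg lysate on NeutrAvidin beads, 2 h, 4°C. Immunoblot for HA, loop II/III, GAPDH and α-tubulin; ECL exposures kept linear.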

[5] = test system: CaV1.2; assay: Whole-cell Ba2+ current recording in HEK293T/17 cells; format: cell-based, rat α11.2, rat β2a, rabbit α2δ1; details: for Erev (equilibrium/reversal potential) / Gmax (maximum conductance) / V1/2 (half-activation voltage): Boltzmann IV fit; for Erev (equilibrium/reversal potential) / Gmax (maximum conductance) / V1/2 (half-activation voltage) / current density relative to WT: N=6–7; for V1/2 (half-activation voltage): *** p<0.001 vs WT; for current density relative to WT: at 20 mV, ANOVA, Tukey and Bonferroni; for shift of V1/2 relative to WT: shift towards more depolarized levels
In short: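 HEK293T/17 cells on poly-L-lysine coverslips were transfected 1:1:1 with β2a, α2δ1 and HA/CFP-tagged WT or mutant α11.2 (Lipofectamine 2000). Whole-cell Ba2+ currents were taken 48–72 h later from CFP-positive cells, held at −70 mV and stepped from −40 to +80 mV in 10 mV increments, with P/4 leak subtraction. Currents were capacitance-normalized, I–V curves Boltzmann-fitted, and data given as mean ± S.E.M. (ANOVA, Tukey/Bonferroni). Cells came from ≥3 independent transfections.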

[6] = test system: surface expression of CaV1.2 (α11.2) in HEK293T/17 cells; assay: Flow cytometry of surface anti-HA staining of α11.2 in HEK293T/17 cells; format: cell-based, rat; details: N=5–7; for reduction in surface labeling of HA-epitope: relative to WT channel labeling
In short: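 HEK293T/17 cells were co-transfected 1:1:1 with α2δ1, β2a and CFP-HA-α11.2 (HA in the domain II S5-H5 extracellular loop) by calcium phosphate, with medium changed at 7 h. At 22 h, Accutase-detached, trypan-blue-counted live cells (6×10^6) were stained on ice for 1 h in the dark ± 2.5 μg/mL Alexa 647 anti-HA, then given 1 μg/mL PI. 50,000 PI-negative singlets were collected; HA-positive percentage of CFP-positive cells was normalized to WT.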

For `O=C(O)CN(CC(=O)O)c1ccccc1OCCOc1ccccc1N(CC(=O)O)CC(=O)O` [BAPTA], the “prevalence of L-type Ca2+ channels at the surface” value [1] is given as “increased the prevalence of L-type Ca^2+ channels at the surface”.
In the case of `COC(=O)C1=C(C)NC(C)=C([N+](=O)[O-])C1c1ccccc1C(F)(F)F` (stereo not drawn) [BayK8644], the “behavioral effect” value [2] is given as “depressant-like behavior”.
With “F1648A: fluorescein-labeled α11.2 IQ domain peptide (AAs 1644-1668), F1648A mutant” the “effect of mutation on apoCaM binding” value [3] was “did not affect apoCaM binding”, the “surface expression by biotinylation relative to WT” value [4] was “did not exhibit statistically significant differences” and the “Erev (equilibrium/reversal potential)” value [5] was 73.5 ± 1.7 mV. For the same compound, the “Gmax (maximum conductance)” value [5] was 0.26 ± 0.02, the “V1/2 (half-activation voltage)” value [5] was 3.0 ± 1.5 mV and the “current density relative to WT” value [5] was “did not show a significant reduction”.
For “I1654A: fluorescein-labeled α11.2 IQ domain peptide (AAs 1644-1668), I1654A mutant”, the “reduction in surface labeling of HA-epitope” value (“reduction in surface labeling” for short) [6] was ~ 35%, the “effect of mutation on apoCaM binding” value [3] was “affected apoCaM binding; also recorded: reduced binding affinity to apoCaM” and the “surface expression by biotinylation relative to WT” value [4] was “significant decreases in surface expression”. For the same compound, the “Erev (equilibrium/reversal potential)” value [5] was 75.7 ± 1.7 mV, the “Gmax (maximum conductance)” value [5] was 0.15 ± 0.01 and the “V1/2 (half-activation voltage)” value [5] was 11.2 ± 1.5*** mV. The “current density relative to WT” value [5] was “significantly reduced current density” and the “shift of V1/2 relative to WT” value [5] was “quite pronounced and significant”.
For “K1647A: fluorescein-labeled α11.2 IQ domain peptide (AAs 1644-1668), K1647A mutant”, the “reduction in surface labeling” value [6] was ~ 35%, the “surface expression by biotinylation relative to WT” value [4] was “significant decreases in surface expression” and the “Erev (equilibrium/reversal potential)” value [5] was 69.2 ± 1.3 mV. The “Gmax (maximum conductance)” value [5] was 0.09 ± 0.01, the “V1/2 (half-activation voltage)” value [5] was 1.1 ± 1.4 mV and the “current density relative to WT” value [5] was “significantly reduced current density”. The “shift of V1/2 relative to WT” value [5] was “did not reach statistical significance”.
For “Q1655A: fluorescein-labeled α11.2 IQ domain peptide (AAs 1644-1668), Q1655A mutant”, the “percentage of anti-HA and CFP co-positive events relative to WT” value ([6]; PI-negative, CFP-positive cells, normalized to WT) was “not observed”, the “effect of mutation on apoCaM binding” value [3] was “did not affect apoCaM binding” and the “surface expression by biotinylation relative to WT” value [4] was “did not exhibit statistically significant differences”. For the same compound, the “Erev (equilibrium/reversal potential)” value [5] was 67.2 ± 2.7 mV, the “Gmax (maximum conductance)” value [5] was 0.25 ± 0.02 and the “V1/2 (half-activation voltage)” value [5] was −2.6 ± 1.6 mV. The “current density relative to WT” value [5] was “did not show a significant reduction”.
For “Y1649A: fluorescein-labeled α11.2 IQ domain peptide (AAs 1644-1668), Y1649A mutant”, the “reduction in surface labeling” value [6] was ~ 35%, the “surface expression by biotinylation relative to WT” value [4] was “significant decreases in surface expression” and the “Erev (equilibrium/reversal potential)” value [5] was 66.5 ± 2.9 mV. For the same compound, the “Gmax (maximum conductance)” value [5] was 0.08 ± 0.01, the “current density relative to WT” value [5] was “significantly reduced current density” and the “shift of V1/2 relative to WT” value [5] was “quite pronounced and significant”.
